Source: article PMC4368043 (ACS Chemical Neuroscience, 2014)
Entries after “also recorded” stand apart in the source; their conditions may differ.

Assays:
SH-SY5Y cells = experiment: Cell viability assay, thapsigargin as stressor; format: cell-based, human; conditions: 7.5 μM thapsigargin; for EC50: read-out: SH-SY5Y EC50 ± SEM, cytoprotection, dose-response; for cytoprotective activity against thapsigargin-induced cell death (in words): SH-SY5Y cells
In short: (§1)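 Cells plated overnight at 37 °C, 5% CO2 in phenol red-free DMEM with 2% FBS (SH-SY5Y 4 × 10^4, H4 2.5 × 10^3 cells/well). Test compound in dose–response for 2 h, then thapsigargin 7.5 μM final for 18 h at 37 °C. Read by MTS absorbance at 490 nm. Viability % = background-subtracted (cell-free medium) relative to DMSO-only, no-thapsigargin wells. EC50 from dose–response curves. ≥3 repeats, mean ± SEM.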

[1] = Microsomal stability assay; format: in vitro ADME; conditions: mouse, pooled mouse liver microsomes
In short: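 Pooled mouse liver microsomes (1 μg/μL protein) preincubated 10 min at 37 °C with test compound (4 μM final). Started with NADPH (2 mM final) and incubated 1 h at 37 °C with shaking. Zero-time and end samples quenched in 5:1 acetonitrile:water and centrifuged. Indomethacin added as internal standard. Quantified by triple-quadrupole LC-MS/MS in MRM mode; % remaining at 1 h.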

Plasma stability assay = format: in vitro ADME; conditions: male, C57BL/6, mouse
In short: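 Plasma from male C57BL/6 mice, diluted 1:1 with PBS and warmed to 37 °C. Test compound added to 1 μM final and incubated 3 h at 37 °C with shaking. Zero-time and end samples quenched in 5:1 acetonitrile:water and centrifuged. Indomethacin added as internal standard. Quantified by LC-MS/MS in MRM mode; % remaining at 3 h.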

p38 MAPK [2] = experiment: Immunoblotting of thapsigargin-induced phospho-p38 MAPK in H4 cells; format: cell-based, human; conditions: compound 25 μM and 5 μM 2 h, then 20 μM thapsigargin 1 h, immunoblot
In short: (§2)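 H4 cells, 2.5 × 10^6 per 10 cm dish, grown overnight in phenol red-free DMEM with 2% FBS, then serum-starved 2 h. Test compound at 25 or 5 μM for 2 h, then thapsigargin 20 μM for 1 h. Lysed in RIPA buffer with protease and phosphatase inhibitors; protein measured by BCA. 50 μg run on 4–12% Bis-Tris SDS-PAGE and transferred to PVDF. Probed for phospho-p38, p38, phospho-JNK and JNK; HRP secondaries, ECL detection.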

JNK = experiment: Immunoblotting of thapsigargin-induced phospho-JNK in H4 cells; format: cell-based, human; conditions: compound 25 μM and 5 μM 2 h, then 20 μM thapsigargin 1 h, immunoblot
In short: as §2

p38 MAPK [3] = experiment: Activity of p38 MAPK pathway, H4-CHOP-luciferase reporter cells; format: cell-based, human
In short: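 H4 cells stably carrying pFR-Luc and pFA-CHOP plasmids, 1000 cells/well, grown 24 h in 10% FBS DMEM, then switched to phenol red-free DMEM with 2% FBS. Test compound for 1 h at 37 °C (10 μM with thapsigargin or CDDO-IM; 20 μM with MG132; 50 μM with ionomycin). Read by Steady-Glo luminescence. RLU % = background-subtracted (compound-only wells) relative to inducer-only wells. ≥3 repeats, mean ± SEM, one-way ANOVA.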

[4] = tested on: panel of 46 receptors, ion channels, and transporters; experiment: NIMH PDSP off-target panel; format: binding
H4 cells = experiment: Cell viability assay, thapsigargin as stressor; format: cell-based, human; conditions: 7.5 μM thapsigargin; for cytoprotective activity against thapsigargin-induced cell death (in words): H4 cells; for EC50: read-out: H4 EC50 ± SEM, cytoprotection, dose-response
In short: as §1

Compound	EC50 (SH-SY5Y cells)	remaining at 1 h, 4 μM [1]	remaining at 3 h, 1 μM (Plasma stability assay)	cytoprotective activity against thapsigargin-induced cell death (in words) (SH-SY5Y cells)	EC50 (H4 cells)	also measured
CCN(CC)c1ccc(C2Nc3ccc(C(=O)c4ccccc4)cc3NC3=C2C(=O)CC(C)(C)C3)cc1 (centres unmarked) [4hh, 7-Benzoyl-11-(4-(diethylamino)phenyl)-3,3-dimethyl-2,3,4,5,10,11-hexahydro-1H-dibenzo[b,e][1,4]diazepin-1-one]	–	7.9 ± 6.3%	≥ 100%	very strong cytoprotective activity	–	p38 activity (phosphorylation) in response to thapsigargin (p38 MAPK [2]): significantly reduced; JNK activity (phosphorylation) in response to thapsigargin (JNK): significantly reduced; p38 activation initiated by CDDO-IM (CHOP-luciferase RLU) (p38 MAPK [3]; 10 μM compound 1 h, CDDO-IM 600 nM 18 h): reduced p38 activation; p38 activation initiated by thapsigargin (CHOP-luciferase RLU) (p38 MAPK [3]; 10 μM compound 1 h, thapsigargin 20 nM 18 h): reduced p38 activation; p38 activity stimulated by MG132 (CHOP-luciferase RLU) (p38 MAPK [3]; 20 μM compound 1 h, MG132 740 nM 18 h): had no effect; p38 activation initiated by ionomycin (CHOP-luciferase RLU) (p38 MAPK [3]; 50 μM compound 1 h, ionomycin 120 nM 18 h): reduced p38 activation; calcium regulator-induced p38 MAPK activation (p38 MAPK [3]; H4-CHOP-luciferase reporter cells, inducers that disrupt calcium homeostasis): moderate inhibition; also recorded: inhibits; off-target interactions in PDSP panel [4]: No significant off-target interactions were detected
CC1(C)CC(=O)C2=C(C1)Nc1cc(C(=O)c3ccccc3)ccc1NC2c1ccc(O)cc1 (centres unmarked) [4ll, 7-Benzoyl-11-(4-hydroxyphenyl)-3,3-dimethyl-2,3,4,5,10,11-hexahydro-1H-dibenzo[b,e] [1,4]diazepin-1-one]	–	–	–	devoid of cytoprotective activity	–	cytoprotective activity against thapsigargin-induced cell death (in words) (H4 cells): devoid of cytoprotective activity
CC1(C)CC(=O)C2=C(C1)Nc1cc(C(F)(F)F)ccc1NC2c1ccc(N2CCCC2)cc1 (centres unmarked) [4ee, 3,3-Dimethyl-11-(4-(pyrrolidin-1-yl)phenyl)-7-(trifluoromethyl)-2,3,4,5,10,11-hexahydro-1H-dibenzo[b,e][1,4]diazepin-1-one]	14 ± 0.18 µM	1.8 ± 0.4%	98.8 ± 3.7%	–	18.8 ± 2.77 µM	–
CN(C)c1ccc(C2Nc3ccc(Br)cc3NC3=C2C(=O)CC(C)(C)C3)cc1 (centres unmarked) [4s, 7-Bromo-11-(4-(dimethylamino)phenyl)-3,3-dimethyl-2,3,4,5,10,11-hexahydro-1H-dibenzo [b,e][1,4]diazepin-1-one]	–	–	–	–	12.9 ± 0.92 µM	–
CCCCN(CCCC)c1ccc(C2Nc3ccc(Br)cc3NC3=C2C(=O)CC(C)(C)C3)cc1 (centres unmarked) [4w, 7-Bromo-11-(4-(dibutylamino)phenyl)-3,3-dimethyl-2,3,4,5,10,11-hexahydro-1H-dibenzo [b,e][1,4]diazepin-1-one]	–	–	–	but not in SH-SY5Y cells	13.1 ± 2.53 µM	–
CC1(C)CC(=O)C2=C(C1)Nc1cc(C(=O)c3ccccc3)ccc1NC2c1ccsc1 (centres unmarked) [4mm, 7-Benzoyl-3,3-dimethyl-11-(thiophen-3-yl)-2,3,4,5,10,11-hexahydro-1H-dibenzo[b,e] [1,4]diazepin-1-one]	–	–	–	devoid of cytoprotective activity; also recorded: does not	–	cytoprotective activity against thapsigargin-induced cell death (in words) (H4 cells): devoid of cytoprotective activity; p38 activity (phosphorylation) in response to thapsigargin (p38 MAPK [2]): had no effect; JNK activity (phosphorylation) in response to thapsigargin (JNK): had no effect

Continued, in another order:

EC50 (SH-SY5Y cells)	remaining at 1 h, 4 μM [1]	remaining at 3 h, 1 μM (Plasma stability assay)	Compound	cytoprotective activity against thapsigargin-induced cell death (in words) (SH-SY5Y cells)	EC50 (H4 cells)	also measured
14.6 ± 1.61 µM	0.1 ± 0.1%	≥ 100%	CC1(C)CC(=O)C2=C(C1)Nc1cc(Br)ccc1NC2c1ccc(N2CCCC2)cc1 (centres unmarked) [4t, 7-Bromo-3,3-dimethyl-11-(4-(pyrrolidin-1-yl)phenyl)-2,3,4,5,10,11-hexahydro-1H-dibenzo [b,e][1,4]diazepin-1-one]	–	–	–
–	1.8 ± 2.1%	97.9 ± 5.7%	CCN(CC)c1ccc(C2Nc3ccc(-c4ccccc4)cc3NC3=C2C(=O)CC(C)(C)C3)cc1 (centres unmarked) [4y, 11-(4-(Diethylamino)phenyl)-3,3-dimethyl-7-phenyl-2,3,4,5,10,11-hexahydro-1H-dibenzo [b,e][1,4]diazepin-1-one]	–	–	–
–	12.9 ± 1.6%	≥ 100%	CC1(C)CC(=O)C2=C(C1)Nc1cc(C(=O)c3ccccc3)ccc1NC2c1ccc(N2CCCCC2)cc1 (centres unmarked) [4jj, 7-Benzoyl-3,3-dimethyl-11-(4-(piperidin-1-yl)phenyl)-2,3,4,5,10,11-hexahydro-1H-dibenzo[b,e][1,4]diazepin-1-one]	–	–	–
16 ± 0.82 µM	4.7 ± 1.7%	≥ 100%	CC1(C)CC(=O)C2=C(C1)Nc1cc(C(F)(F)F)ccc1NC2c1ccc(N2CCCCC2)cc1 (centres unmarked) [4ff, 3,3-Dimethyl-11-(4-(piperidin-1-yl)phenyl)-7-(trifluoromethyl)-2,3,4,5,10,11-hexahydro-1H-dibenzo[b,e][1,4]diazepin-1-one]	–	19.5 ± 2.15 µM	–
